Assays:
[1] = Toxicokinetics of infigratinib in juvenile rat plasma after oral gavage; type: in vivo, Crl:WI(Han) rat; conditions: Crl:WI(Han), rat, plasma, po
[2] = Body weight at time of sacrifice; type: in vivo, rat; conditions: female rats, high dose, PND37, vs vehicle and low dose; non-significant
In short: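 Male and female Wistar rats received a daily oral gavage of vehicle (acetate buffer pH 4.68:PEG300, 50:50 v/v) or test compound at 0.1 or 1.0 mg/kg, starting on PND7. Rats were euthanized on PND14 or PND37, and body weight was recorded at sacrifice.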

[3] = female, 0.1 mg/kg/day, Female rats, 0.1 mg/kg/day oral, PND 23
[4] = female, 0.1 mg/kg/day, Female rats, 0.1 mg/kg/day oral, PND 35
[5] = female, 0.1 mg/kg/day, Female rats, 0.1 mg/kg/day oral, PND 7
[6] = female, 0.1 mg/kg/day, Female rats, 0.1 mg/kg/day oral, PND 12
[7] = female, 0.3 mg/kg/day, Female rats, 0.3 mg/kg/day oral, PND 7
[8] = female, 0.3 mg/kg/day, Female rats, 0.3 mg/kg/day oral, PND 12
[9] = female, 0.3 mg/kg/day, Female rats, 0.3 mg/kg/day oral, PND 23
[10] = female, 0.3 mg/kg/day, Female rats, 0.3 mg/kg/day oral, PND 35
[11] = female, 1 mg/kg/day, Female rats, 1.0 mg/kg/day oral, PND 7
[12] = female, 1 mg/kg/day, Female rats, 1.0 mg/kg/day oral, PND 12
[13] = female, 1 mg/kg/day, Female rats, 1.0 mg/kg/day oral, PND 23
[14] = female, 1 mg/kg/day, Female rats, 1.0 mg/kg/day oral, PND 35
[15] = male, 0.1 mg/kg/day, Male rats, 0.1 mg/kg/day oral, PND 7
[16] = male, 0.1 mg/kg/day, Male rats, 0.1 mg/kg/day oral, PND 12
[17] = male, 0.1 mg/kg/day, Male rats, 0.1 mg/kg/day oral, PND 23
[18] = male, 0.1 mg/kg/day, Male rats, 0.1 mg/kg/day oral, PND 35
[19] = male, 0.3 mg/kg/day, Male rats, 0.3 mg/kg/day oral, PND 7
[20] = male, 0.3 mg/kg/day, Male rats, 0.3 mg/kg/day oral, PND 12
[21] = male, 0.3 mg/kg/day, Male rats, 0.3 mg/kg/day oral, PND 23
[22] = male, 0.3 mg/kg/day, Male rats, 0.3 mg/kg/day oral, PND 35
[23] = male, 1 mg/kg/day, Male rats, 1.0 mg/kg/day oral, PND 7
[24] = male, 1 mg/kg/day, Male rats, 1.0 mg/kg/day oral, PND 12
[25] = male, 1 mg/kg/day, Male rats, 1.0 mg/kg/day oral, PND 23
[26] = male, 1 mg/kg/day, Male rats, 1.0 mg/kg/day oral, PND 35

CCN1CCN(c2ccc(Nc3cc(N(C)C(=O)Nc4c(Cl)c(OC)cc(OC)c4Cl)ncn3)cc2)CC1 [infigratinib, 3-(2,6-Dichloro-3,5-dimethoxy-phenyl)-1-{6-[4-(4-ethyl-piperazin-1-yl)-phenylamino]-pyrimidin-4-yl}-1-methyl-urea]
AUC(0-t) [1, 3]: 4.66 ng·h/mL
AUC(0-t) [1, 4]: 1.4 ng·h/mL
Cmax [1, 5]: 4.18 ng/mL
Cmax [1, 6]: 3.4 ng/mL
Cmax [1, 3]: 0.78 ng/mL
Cmax [1, 4]: 0.3 ng/mL
half-life ([1]; female, 0.1 mg/kg/day, T1/2, Female rats, 0.1 mg/kg/day oral, PND 7): 4.7 h
half-life ([1]; female, 0.1 mg/kg/day, T1/2, Female rats, 0.1 mg/kg/day oral, PND 12): 5.66 h
Tmax [1, 5]: 3 h
Tmax [1, 6]: 3 h
Tmax [1, 3]: 3 h
Tmax [1, 4]: 1 h
AUC(0-t) [1, 7]: 183 ng·h/mL
AUC(0-t) [1, 8]: 137 ng·h/mL
AUC(0-t) [1, 9]: 18.8 ng·h/mL
AUC(0-t) [1, 10]: 4.54 ng·h/mL
Cmax [1, 7]: 19.4 ng/mL
Cmax [1, 8]: 14.9 ng/mL
Cmax [1, 9]: 2.25 ng/mL
Cmax [1, 10]: 0.66 ng/mL
half-life ([1]; female, 0.3 mg/kg/day, T1/2, Female rats, 0.3 mg/kg/day oral, PND 7): 4.26 h
half-life ([1]; female, 0.3 mg/kg/day, T1/2, Female rats, 0.3 mg/kg/day oral, PND 12): 3.82 h
half-life ([1]; female, 0.3 mg/kg/day, T1/2, Female rats, 0.3 mg/kg/day oral, PND 23): 4.53 h
Tmax [1, 7]: 3 h
Tmax [1, 8]: 3 h
Tmax [1, 9]: 3 h
Tmax [1, 10]: 3 h
AUC(0-t) [1, 11]: 516 ng·h/mL
AUC(0-t) [1, 12]: 593 ng·h/mL
AUC(0-t) [1, 13]: 73 ng·h/mL
Cmax [1, 11]: 53.2 ng/mL
Cmax [1, 12]: 56.6 ng/mL
Cmax [1, 13]: 10.4 ng/mL
Cmax [1, 14]: 4.04 ng/mL
half-life ([1]; female, 1 mg/kg/day, T1/2, Female rats, 1.0 mg/kg/day oral, PND 7): 5.23 h
half-life ([1]; female, 1 mg/kg/day, T1/2, Female rats, 1.0 mg/kg/day oral, PND 12): 3.97 h
half-life ([1]; female, 1 mg/kg/day, T1/2, Female rats, 1.0 mg/kg/day oral, PND 23): 3.25 h
half-life ([1]; female, 1 mg/kg/day, T1/2, Female rats, 1.0 mg/kg/day oral, PND 35): 2.51 h
Tmax [1, 11]: 3 h
Tmax [1, 12]: 1 h
Tmax [1, 13]: 1 h
Tmax [1, 14]: 1 h
AUC(0-t) [1, 15]: 31.9 ng·h/mL
AUC(0-t) [1, 16]: 39.4 ng·h/mL
AUC(0-t) [1, 17]: 3.81 ng·h/mL
AUC(0-t) [1, 18]: 1.95 ng·h/mL
Cmax [1, 15]: 3.21 ng/mL
Cmax [1, 16]: 3.32 ng/mL
Cmax [1, 17]: 0.577 ng/mL
Cmax [1, 18]: 0.307 ng/mL
half-life ([1]; male, 0.1 mg/kg/day, T1/2, Male rats, 0.1 mg/kg/day oral, PND 7): 5.1 h
half-life ([1]; male, 0.1 mg/kg/day, T1/2, Male rats, 0.1 mg/kg/day oral, PND 12): 6.34 h
half-life ([1]; male, 0.1 mg/kg/day, T1/2, Male rats, 0.1 mg/kg/day oral, PND 35): 2.2 h
Tmax [1, 15]: 3 h
Tmax [1, 16]: 3 h
Tmax [1, 17]: 3 h
Tmax [1, 18]: 1 h
AUC(0-t) [1, 19]: 114 ng·h/mL
AUC(0-t) [1, 20]: 149 ng·h/mL
AUC(0-t) [1, 21]: 21.5 ng·h/mL
AUC(0-t) [1, 22]: 6 ng·h/mL
Cmax [1, 19]: 11.6 ng/mL
Cmax [1, 20]: 14.1 ng/mL
Cmax [1, 21]: 2.13 ng/mL
Cmax [1, 22]: 0.924 ng/mL
half-life ([1]; male, 0.3 mg/kg/day, T1/2, Male rats, 0.3 mg/kg/day oral, PND 7): 5.58 h
half-life ([1]; male, 0.3 mg/kg/day, T1/2, Male rats, 0.3 mg/kg/day oral, PND 12): 3.75 h
half-life ([1]; male, 0.3 mg/kg/day, T1/2, Male rats, 0.3 mg/kg/day oral, PND 23): 4.37 h
Tmax [1, 19]: 3 h
Tmax [1, 20]: 3 h
Tmax [1, 21]: 3 h
Tmax [1, 22]: 3 h
AUC(0-t) [1, 23]: 375 ng·h/mL
AUC(0-t) [1, 24]: 596 ng·h/mL
AUC(0-t) [1, 25]: 87.2 ng·h/mL
AUC(0-t) [1, 26]: 24.3 ng·h/mL
Cmax [1, 23]: 37.3 ng/mL
Cmax [1, 24]: 68.8 ng/mL
Cmax [1, 25]: 11.2 ng/mL
Cmax [1, 26]: 2.98 ng/mL
half-life ([1]; male, 1 mg/kg/day, T1/2, Male rats, 1.0 mg/kg/day oral, PND 12): 3.33 h
half-life ([1]; male, 1 mg/kg/day, T1/2, Male rats, 1.0 mg/kg/day oral, PND 23): 3.64 h
Tmax [1, 23]: 7 h
Tmax [1, 24]: 3 h
Tmax [1, 25]: 3 h
Tmax [1, 26]: 3 h
Body weight [2]: trend toward lower body weight

— PMC10784415 (Developmental dynamics : an official publication of the …, 2023)
